Results published in ChEMBL document CHEMBL1152541, “Staurosporine tethered peptide ligands that target cAMP-dependent protein kinase (PKA): optimization and selectivity profiling” (Bioorg Med Chem, 2009).
Each block holds one compound with its values, some of them ahead of it. *1 amine or outer side, *2 acyl side, *3 side chain or, on linkers, in order; H or OH if unused. Where a SMILES comes first, the peptide text is derived from it. Bridges are numbered along the chain shown (N, C = ends). [ ]: non-standard residue; d: D form. The star is where a group is joined. Staurosporine = CO[C@@H]1[C@H](N(C)*)C[C@H]2O[C@]1(C)n1c3ccccc3c3c4c(c5c6ccccc6n2c5c31)C(=O)NC4; Suc = O=C(CCC(=O)[*:2])[*:1]; Dap = NC[C@H](N)C(=O)O; βAla = NCCC(=O)O

Tests used:
[1] = biological target: Serine/threonine-protein kinase 32C (Homo sapiens) (UniProt Q86UX6); assay: Binding affinity to human YANK3 at 500 nM by cell-based competition binding assay relative to control in presence of DTT
Chain of Serine/threonine-protein kinase 32C (Homo sapiens) (Q86UX6 whole entry): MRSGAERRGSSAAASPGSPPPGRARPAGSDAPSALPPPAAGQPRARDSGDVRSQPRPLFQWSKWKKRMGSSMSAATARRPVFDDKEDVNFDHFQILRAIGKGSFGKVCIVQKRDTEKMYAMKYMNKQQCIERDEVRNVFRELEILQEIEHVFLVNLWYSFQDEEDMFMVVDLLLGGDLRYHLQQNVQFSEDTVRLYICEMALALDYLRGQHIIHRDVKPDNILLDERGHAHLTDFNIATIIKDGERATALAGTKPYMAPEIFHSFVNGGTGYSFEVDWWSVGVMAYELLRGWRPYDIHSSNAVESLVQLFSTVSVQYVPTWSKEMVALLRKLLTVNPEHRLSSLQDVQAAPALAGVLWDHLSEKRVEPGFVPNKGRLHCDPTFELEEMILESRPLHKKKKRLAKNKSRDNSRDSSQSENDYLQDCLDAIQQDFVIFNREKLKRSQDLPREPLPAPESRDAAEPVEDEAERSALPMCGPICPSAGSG

[2] = biological target: Platelet-derived growth factor receptor beta (Homo sapiens) (UniProt P09619); assay: Binding affinity to human PDGFRbeta at 500 nM by cell-based competition binding assay relative to control in presence of DTT
Chain of Platelet-derived growth factor receptor beta (Homo sapiens) (P09619 whole entry): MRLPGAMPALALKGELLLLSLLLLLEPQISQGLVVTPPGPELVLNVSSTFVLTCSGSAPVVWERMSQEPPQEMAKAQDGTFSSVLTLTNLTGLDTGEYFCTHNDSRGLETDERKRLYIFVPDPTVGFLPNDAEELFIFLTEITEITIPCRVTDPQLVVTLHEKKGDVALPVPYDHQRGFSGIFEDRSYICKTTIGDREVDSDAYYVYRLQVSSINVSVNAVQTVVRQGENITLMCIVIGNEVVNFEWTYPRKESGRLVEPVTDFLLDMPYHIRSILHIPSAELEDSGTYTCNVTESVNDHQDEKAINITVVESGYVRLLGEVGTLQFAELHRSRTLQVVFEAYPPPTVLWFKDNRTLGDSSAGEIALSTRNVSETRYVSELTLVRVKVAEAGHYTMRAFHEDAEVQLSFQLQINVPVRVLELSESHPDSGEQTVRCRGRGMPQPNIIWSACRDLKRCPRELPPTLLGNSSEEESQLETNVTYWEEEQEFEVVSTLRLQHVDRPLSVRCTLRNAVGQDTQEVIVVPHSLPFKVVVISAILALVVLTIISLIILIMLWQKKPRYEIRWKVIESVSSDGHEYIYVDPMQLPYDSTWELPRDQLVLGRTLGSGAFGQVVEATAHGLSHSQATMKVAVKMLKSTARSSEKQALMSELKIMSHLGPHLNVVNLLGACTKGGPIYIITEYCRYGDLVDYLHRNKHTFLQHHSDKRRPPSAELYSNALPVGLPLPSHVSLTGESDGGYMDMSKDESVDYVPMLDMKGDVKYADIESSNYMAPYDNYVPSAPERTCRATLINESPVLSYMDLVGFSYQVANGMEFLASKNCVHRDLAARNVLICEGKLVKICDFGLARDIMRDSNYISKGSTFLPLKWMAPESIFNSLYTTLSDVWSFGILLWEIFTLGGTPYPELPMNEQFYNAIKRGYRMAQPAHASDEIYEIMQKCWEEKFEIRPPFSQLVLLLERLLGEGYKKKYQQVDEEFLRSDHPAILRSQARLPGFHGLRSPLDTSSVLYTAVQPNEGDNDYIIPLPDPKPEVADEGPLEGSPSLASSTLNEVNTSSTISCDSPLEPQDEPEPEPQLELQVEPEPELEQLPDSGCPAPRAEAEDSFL

[3] = biological target: T1, Serine/threonine-protein kinase PLK4 (Homo sapiens) (UniProt O00444); assay: Binding affinity to human PLK4 at 500 nM by cell-based competition binding assay relative to control in presence of DTT
T1 sequence (whole entry): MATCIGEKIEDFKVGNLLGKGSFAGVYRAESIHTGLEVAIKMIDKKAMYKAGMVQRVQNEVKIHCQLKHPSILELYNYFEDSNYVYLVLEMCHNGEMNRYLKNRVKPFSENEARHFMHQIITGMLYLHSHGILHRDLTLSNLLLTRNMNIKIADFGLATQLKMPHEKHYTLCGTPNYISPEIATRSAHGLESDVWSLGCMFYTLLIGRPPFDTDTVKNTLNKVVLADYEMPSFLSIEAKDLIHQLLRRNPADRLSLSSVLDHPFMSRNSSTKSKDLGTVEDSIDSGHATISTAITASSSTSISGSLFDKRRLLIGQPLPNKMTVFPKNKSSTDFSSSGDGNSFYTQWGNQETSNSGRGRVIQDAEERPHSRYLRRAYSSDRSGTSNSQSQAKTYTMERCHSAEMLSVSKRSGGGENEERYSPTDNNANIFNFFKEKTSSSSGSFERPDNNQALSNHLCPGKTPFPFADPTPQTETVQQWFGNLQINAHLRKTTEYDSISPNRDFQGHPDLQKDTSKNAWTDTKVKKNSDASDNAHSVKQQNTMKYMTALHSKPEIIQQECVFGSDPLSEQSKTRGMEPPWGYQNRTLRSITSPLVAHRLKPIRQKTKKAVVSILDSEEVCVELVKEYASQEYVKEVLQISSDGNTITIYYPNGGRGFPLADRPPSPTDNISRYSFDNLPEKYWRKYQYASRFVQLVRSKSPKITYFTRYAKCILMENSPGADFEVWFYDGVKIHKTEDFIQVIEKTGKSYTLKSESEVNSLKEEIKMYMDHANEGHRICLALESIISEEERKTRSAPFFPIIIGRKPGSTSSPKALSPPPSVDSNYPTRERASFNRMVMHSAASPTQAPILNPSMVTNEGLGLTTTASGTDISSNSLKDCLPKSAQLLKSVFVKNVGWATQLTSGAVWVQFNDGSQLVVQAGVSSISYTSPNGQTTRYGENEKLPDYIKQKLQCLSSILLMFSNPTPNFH

[4] = biological target: Glycogen synthase kinase-3 beta (Homo sapiens) (UniProt P49841); assay: Binding affinity to human GSK3-beta at 200 nM by cell-based competition binding assay relative to control in presence of DTT
Chain of Glycogen synthase kinase-3 beta (Homo sapiens) (P49841 whole entry, looked up): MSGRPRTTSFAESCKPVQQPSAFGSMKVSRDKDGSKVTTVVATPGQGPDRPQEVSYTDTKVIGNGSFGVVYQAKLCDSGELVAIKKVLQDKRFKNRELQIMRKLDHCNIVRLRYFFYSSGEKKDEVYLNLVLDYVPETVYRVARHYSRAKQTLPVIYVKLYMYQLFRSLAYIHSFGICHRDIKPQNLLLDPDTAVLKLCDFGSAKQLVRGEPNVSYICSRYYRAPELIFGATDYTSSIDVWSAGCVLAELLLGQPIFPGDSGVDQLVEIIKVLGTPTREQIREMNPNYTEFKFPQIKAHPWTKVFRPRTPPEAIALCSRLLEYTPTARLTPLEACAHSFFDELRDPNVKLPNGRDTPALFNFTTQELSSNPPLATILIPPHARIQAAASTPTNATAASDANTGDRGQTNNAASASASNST
Method in brief: (§1)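 Commercial (Ambit) competitive kinase-binding panel of 90 kinases measured the binding profile. Run under reducing conditions of 7.5 mM DTT. Binding is expressed relative to control.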

[5] = biological target: Macrophage colony-stimulating factor 1 receptor (Homo sapiens) (UniProt P07333); assay: Binding affinity to human CSF1R at 200 nM by cell-based competition binding assay relative to control in presence of DTT; method in brief: as §1
Chain of Macrophage colony-stimulating factor 1 receptor (Homo sapiens) (P07333 whole entry, the tested form may be a part): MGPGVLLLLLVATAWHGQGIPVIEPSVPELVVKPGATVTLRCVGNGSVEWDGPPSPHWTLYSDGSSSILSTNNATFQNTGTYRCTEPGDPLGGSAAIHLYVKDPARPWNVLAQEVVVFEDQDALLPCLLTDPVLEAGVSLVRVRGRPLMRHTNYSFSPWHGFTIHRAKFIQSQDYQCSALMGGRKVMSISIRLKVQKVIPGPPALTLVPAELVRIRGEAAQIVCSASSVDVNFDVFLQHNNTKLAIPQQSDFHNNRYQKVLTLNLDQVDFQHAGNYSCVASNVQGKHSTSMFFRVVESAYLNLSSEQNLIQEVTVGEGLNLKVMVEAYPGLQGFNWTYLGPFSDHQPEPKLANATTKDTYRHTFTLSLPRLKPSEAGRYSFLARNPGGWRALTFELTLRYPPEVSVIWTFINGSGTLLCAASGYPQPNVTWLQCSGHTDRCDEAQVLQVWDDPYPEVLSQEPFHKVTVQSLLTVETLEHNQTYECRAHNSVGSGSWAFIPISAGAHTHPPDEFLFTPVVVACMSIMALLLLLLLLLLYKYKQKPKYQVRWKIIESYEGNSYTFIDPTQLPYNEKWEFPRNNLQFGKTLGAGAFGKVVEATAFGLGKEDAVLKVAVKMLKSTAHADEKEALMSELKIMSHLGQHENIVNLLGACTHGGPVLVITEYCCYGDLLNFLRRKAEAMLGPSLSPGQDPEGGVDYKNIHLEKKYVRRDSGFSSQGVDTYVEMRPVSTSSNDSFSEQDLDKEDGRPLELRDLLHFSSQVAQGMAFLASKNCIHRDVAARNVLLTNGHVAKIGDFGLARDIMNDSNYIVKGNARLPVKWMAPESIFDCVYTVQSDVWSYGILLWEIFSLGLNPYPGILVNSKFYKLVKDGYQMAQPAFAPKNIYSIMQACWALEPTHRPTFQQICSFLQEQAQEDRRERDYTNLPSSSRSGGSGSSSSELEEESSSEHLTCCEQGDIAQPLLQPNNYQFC

[6] = biological target: Non-receptor tyrosine-protein kinase TYK2 (Homo sapiens) (UniProt P29597); assay: Binding affinity to human TYK2 kinase domain 2 at 200 nM by cell-based competition binding assay relative to control in presence of DTT
[7] = biological target: RAF proto-oncogene serine/threonine-protein kinase (Homo sapiens) (UniProt P04049); assay: Binding affinity to human RAF1 at 200 nM by cell-based competition binding assay relative to control in presence of DTT
[8] = biological target: Serine/threonine-protein kinase 32C (Homo sapiens) (UniProt Q86UX6); assay: Binding affinity to human YANK3 at 200 nM by cell-based competition binding assay relative to control in presence of DTT
[9] = biological target: T2, TGF-beta receptor type-1 (Homo sapiens) (UniProt P36897); assay: Binding affinity to human TGFBR1 at 200 nM by cell-based competition binding assay relative to control in presence of DTT
T2 sequence (whole entry): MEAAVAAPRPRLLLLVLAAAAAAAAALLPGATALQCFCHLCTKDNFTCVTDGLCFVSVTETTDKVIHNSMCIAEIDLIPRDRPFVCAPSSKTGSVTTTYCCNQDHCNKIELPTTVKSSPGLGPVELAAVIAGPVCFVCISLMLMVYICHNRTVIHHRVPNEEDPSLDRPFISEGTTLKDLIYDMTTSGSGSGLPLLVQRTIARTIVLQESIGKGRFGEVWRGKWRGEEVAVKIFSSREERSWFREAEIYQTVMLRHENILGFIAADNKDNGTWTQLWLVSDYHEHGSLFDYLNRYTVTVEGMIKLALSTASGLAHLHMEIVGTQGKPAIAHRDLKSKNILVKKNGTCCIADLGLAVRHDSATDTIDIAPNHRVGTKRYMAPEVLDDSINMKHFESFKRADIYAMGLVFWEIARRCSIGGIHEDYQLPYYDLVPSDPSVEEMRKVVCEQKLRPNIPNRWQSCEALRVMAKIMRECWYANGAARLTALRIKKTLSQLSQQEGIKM

[10] = biological target: High affinity nerve growth factor receptor (Homo sapiens) (UniProt P04629); assay: Binding affinity to human TRKA at 200 nM by cell-based competition binding assay relative to control in presence of DTT
Chain of High affinity nerve growth factor receptor (Homo sapiens) (P04629 33-796 limits assumed): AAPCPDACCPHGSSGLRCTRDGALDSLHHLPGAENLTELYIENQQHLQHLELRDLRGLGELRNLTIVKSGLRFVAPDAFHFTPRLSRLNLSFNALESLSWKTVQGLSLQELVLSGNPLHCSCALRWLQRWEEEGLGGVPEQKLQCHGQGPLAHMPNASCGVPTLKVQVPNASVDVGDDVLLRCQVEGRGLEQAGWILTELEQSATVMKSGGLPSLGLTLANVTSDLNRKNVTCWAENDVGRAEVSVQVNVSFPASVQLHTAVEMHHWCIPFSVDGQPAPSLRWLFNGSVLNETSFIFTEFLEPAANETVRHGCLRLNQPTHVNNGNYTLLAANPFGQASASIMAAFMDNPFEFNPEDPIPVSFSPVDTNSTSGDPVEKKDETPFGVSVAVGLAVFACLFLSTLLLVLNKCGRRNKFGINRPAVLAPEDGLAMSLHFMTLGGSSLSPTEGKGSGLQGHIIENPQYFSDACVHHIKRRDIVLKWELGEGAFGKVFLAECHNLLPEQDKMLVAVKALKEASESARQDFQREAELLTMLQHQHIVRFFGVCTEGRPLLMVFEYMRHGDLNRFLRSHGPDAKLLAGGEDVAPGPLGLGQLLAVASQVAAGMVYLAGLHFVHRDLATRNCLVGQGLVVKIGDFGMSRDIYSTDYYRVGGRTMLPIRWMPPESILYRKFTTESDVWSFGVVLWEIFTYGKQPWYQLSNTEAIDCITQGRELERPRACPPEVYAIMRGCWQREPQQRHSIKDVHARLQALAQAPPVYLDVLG

[11] = test system: Mast/stem cell growth factor receptor Kit (Homo sapiens), P10721 [V559D,T670I]; assay: Binding affinity to human KIT V559D,T670I mutant at 50 nM by cell-based competition binding assay relative to control in presence of DTT
Chain of Mast/stem cell growth factor receptor Kit (Homo sapiens), P10721 [V559D,T670I] (P10721 whole entry V559D/T670I): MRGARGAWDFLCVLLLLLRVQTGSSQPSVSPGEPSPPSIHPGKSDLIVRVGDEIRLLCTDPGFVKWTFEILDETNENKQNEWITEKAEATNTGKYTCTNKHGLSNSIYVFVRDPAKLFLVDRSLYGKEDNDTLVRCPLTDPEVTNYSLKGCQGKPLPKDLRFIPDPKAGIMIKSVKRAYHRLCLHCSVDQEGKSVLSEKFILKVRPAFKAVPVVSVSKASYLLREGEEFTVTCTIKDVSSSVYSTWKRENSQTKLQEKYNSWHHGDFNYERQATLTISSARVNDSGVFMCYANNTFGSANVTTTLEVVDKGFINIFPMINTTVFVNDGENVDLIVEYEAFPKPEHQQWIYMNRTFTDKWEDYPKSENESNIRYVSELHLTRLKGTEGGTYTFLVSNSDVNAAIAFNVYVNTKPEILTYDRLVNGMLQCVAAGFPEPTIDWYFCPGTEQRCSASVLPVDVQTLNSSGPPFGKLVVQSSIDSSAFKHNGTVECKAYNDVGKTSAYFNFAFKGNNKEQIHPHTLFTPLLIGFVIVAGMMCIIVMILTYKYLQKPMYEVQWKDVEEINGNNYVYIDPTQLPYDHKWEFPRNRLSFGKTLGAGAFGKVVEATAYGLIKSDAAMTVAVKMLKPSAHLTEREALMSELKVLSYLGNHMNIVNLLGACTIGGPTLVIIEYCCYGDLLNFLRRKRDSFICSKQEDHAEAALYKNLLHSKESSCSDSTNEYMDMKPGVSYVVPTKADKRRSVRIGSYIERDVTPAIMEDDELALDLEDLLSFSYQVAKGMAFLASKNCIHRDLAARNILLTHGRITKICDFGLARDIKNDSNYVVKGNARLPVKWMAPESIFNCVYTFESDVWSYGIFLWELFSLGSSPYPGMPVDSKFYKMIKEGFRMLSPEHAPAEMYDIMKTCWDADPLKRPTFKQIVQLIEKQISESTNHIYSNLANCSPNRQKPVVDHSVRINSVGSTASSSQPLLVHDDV
Method in brief: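 Competition binding screen (Ambit) across a panel of 90 kinases, scoring test ligand displacement of each kinase's binding relative to control. The screen ran under reducing conditions with 7.5 mM DTT.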

[12] = biological target: Receptor tyrosine-protein kinase erbB-4 (Homo sapiens) (UniProt Q15303); assay: Binding affinity to human ERBB4 at 50 nM by cell-based competition binding assay relative to control in presence of DTT; method in brief: as §1

Activity [1]: 100% | Activity [2]: 0.05% | Activity [3]: 3.6%
Structure (SMILES): CO[C@@H]1[C@H](N(C)C(=O)CCC(=O)NCCC(=O)NCCC(=O)NCCC(N)=O)C[C@H]2O[C@]1(C)n1c3ccccc3c3c4c(c5c6ccccc6n2c5c31)C(=O)NC4

Activity [4]: 100% | Activity [5]: 44% | Activity [6]: 62% | Activity [7]: 89% | Activity [8]: 100% | Activity [9]: 100% | Activity [10]: 57%
Structure (SMILES): CO[C@@H]1[C@H](N(C)C(=O)CCC(=O)NCCC(=O)NCCC(=O)NCCC(=O)NCCC(=O)NCCC(=O)NCCC(=O)NCCC(=O)N[C@H]2CSSC[C@@H](C(=O)NCC(N)=O)NC(=O)CNC(=O)[C@H](Cc3ccccc3)NC(=O)[C@H](C(C)C)NC(=O)[C@H](CCCNC(=N)N)NC(=O)[C@H](Cc3ccccc3)NC(=O)[C@H](C(C)C)NC2=O)C[C@H]2O[C@]1(C)n1c3ccccc3c3c4c(c5c6ccccc6n2c5c31)C(=O)NC4 ({Staurosporine-Suc-βAla-βAla-βAla-βAla-βAla-βAla-βAla}-CVFRVFGCG-NH2; disulfide 1-8)

Activity [11]: 59% | Activity [12]: 100%
Structure (SMILES): CO[C@@H]1[C@H](N(C)C(=O)CCC(=O)NCCC(=O)NCCC(=O)NCCC(=O)NCCC(=O)NCCC(=O)NCCC(=O)NCCC(=O)N[C@H]2CNC(=O)C[C@@H](C(N)=O)NC(=O)CNC(=O)[C@H](Cc3ccccc3)NC(=O)[C@H](C(C)C)NC(=O)[C@H](CCCNC(=N)N)NC(=O)[C@H](Cc3ccccc3)NC(=O)[C@H](C(C)C)NC2=O)C[C@H]2O[C@]1(C)n1c3ccccc3c3c4c(c5c6ccccc6n2c5c31)C(=O)NC4 ({Staurosporine-Suc-βAla-βAla-βAla-βAla-βAla-βAla-βAla}-[Dap]VFRVFGD-NH2; lactam 1-8)
